Assay results reported in ChEMBL document CHEMBL4428034, “Bioactive Isoprenoid-Derived Natural Products from a Dongsha Atoll Soft Coral Sinularia erecta” (J Nat Prod, 2016).

Tests used:
Neutrophil [1] = assay: Anti-inflammatory activity in FMLP/CB-stimulated human neutrophils assessed as inhibition of elastase release at 10 uM preincubated for 5 mins followed by FMLP/CB stimulation for 10 mins using MeO-Suc-Ala-Ala-Pro-Val-p-nitroanilide as substrate relative to control; assay type: functional
Summary of the method: (§1)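 Percent inhibition at 10 μM relative to control in fMLP/CB-stimulated human neutrophils. Values are mean ± SEM (n = 3), with significance tested against the control value.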

Neutrophil [2] = assay: Anti-inflammatory activity in FMLP/CB-stimulated human neutrophils assessed as inhibition of superoxide generation at 10 uM preincubated for 5 mins followed by cytochalasin B and FMLP stimulation for 3 mins and 10 mins respectively by ferricytochrome c reduction based assay relative to control; assay type: functional; summary of the method: as §1
Neutrophil [3] = assay: Anti-inflammatory activity in FMLP/CB-stimulated human neutrophils assessed as inhibition of superoxide generation preincubated for 5 mins followed by cytochalasin B and FMLP stimulation for 3 mins and 10 mins respectively by ferricytochrome c reduction based assay; assay type: functional, cell-based
Summary of the method: (§2)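 In fMLP/CB-stimulated human neutrophils, IC50 was taken as the concentration giving 50% inhibition. Values are mean ± SEM (n = 3).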

Neutrophil [4] = assay: Anti-inflammatory activity in FMLP/CB-stimulated human neutrophils assessed as inhibition of elastase release preincubated for 5 mins followed by FMLP/CB stimulation for 10 mins using MeO-Suc-Ala-Ala-Pro-Val-p-nitroanilide as substrate; assay type: functional, cell-based; summary of the method: as §2
K562 = assay: Cytotoxicity against human K562 cells assessed as growth inhibition after 3 days by alamar blue assay; assay type: functional, cell-based; details: K562, 72 h
MOLT-4 = assay: Cytotoxicity against human MOLT4 cells assessed as growth inhibition after 3 days by alamar blue assay; assay type: functional, cell-based; details: MOLT-4, 72 h
Summary of the method: (§3)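 Cells were seeded at 5 × 10^3 to 1 × 10^4 per well and kept in a humidified 5% CO2 incubator. After 3 days in culture, Alamar Blue was added for 4 h and absorbance read at 595 nm. IC50 is the concentration that reduced cell growth by 50%.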

CCRF-CEM = assay: Cytotoxicity against human CCRF-CEM cells assessed as growth inhibition after 3 days by alamar blue assay; assay type: functional, cell-based; details: 72 h; summary of the method: as §3

Compound | IC50 (Neutrophil [3]) [µM] | IC50 (Neutrophil [4]) [µM] | inhibition at 10 µM (Neutrophil [1]) [%] | inhibition at 10 µM (Neutrophil [2]) [%] | IC50 (K562) [µM] | IC50 (MOLT-4) [µM] | IC50 (CCRF-CEM) [µM]
CC[C@H](Nc1ncnc2[nH]cnc12)c1nc2cccc(F)c2c(=O)n1-c1ccccc1 [IDELALISIB] | 0.07 | 0.3 | 100 | 103 |  |  | 
C=C(C)[C@H]1CC(=O)[C@@H]2[C@@H](C1)[C@H]1C(=O)O[C@H]3C[C@@]4(C)O[C@@H]2C(=O)[C@H]4[C@@H]13 | > 10 | > 10 | 18 | 16 |  |  | 
COC(=O)[C@@]1(CCl)O[C@@]2(O)C[C@H]1C[C@@H](O)[C@]13O[C@H]1[C@H](C[C@@]1(C)CC(=O)[C@H](C2)O1)OC3=O | > 10 | > 10 | 14 | 7 |  |  | 
C=C(C)[C@@H]1CCC(=C)[C@@H](OO)CCC(=C)[C@H]2CC[C@@](C)(O2)[C@@H](O)C1 | > 10 | > 10 | 33 | 24 | 9.2 |  | 

Now from value to compound, other results behind:

IC50 (Neutrophil [3]) [µM] | IC50 (Neutrophil [4]) [µM] | Compound | inhibition at 10 µM (Neutrophil [1]) [%] | inhibition at 10 µM (Neutrophil [2]) [%] | IC50 (K562) [µM] | IC50 (MOLT-4) [µM] | IC50 (CCRF-CEM) [µM]
8.5 | 3.8 | C=C(C(=O)OC)[C@H]1CC(=O)C[C@@H]2O[C@@H]3[C@H](C[C@](C)(O)CC2=O)OC(=O)[C@@]32O[C@@H]2C1 | 93 | 55 |  |  | 
2.3 | 0.9 | C=C(C)[C@@H]1C[C@H]2O[C@](O)(C1)C[C@@H](OC(C)=O)C(=O)/C=C(/C)C[C@@H]1OC(=O)[C@]23O[C@@H]13 | 113 | 100 |  |  | 
> 10 | > 10 | C=C(C)[C@@H]1CCC2=C[C@H](C[C@@]3(C)CC(=O)[C@H](CC(=O)C1)O3)OC2=O | 19 | 15 |  |  | 
> 10 | > 10 | C=C(C)C(CCC(C)=O)C[C@@H]1O[C@@]1(C)C/C=C/C(C)=O (stereo partly specified) | 17 | 13 | 8.6 | 9.7 | 
> 10 | 1 | CCCCCCCCC/C(C)=C\C(=O)NCCc1ccc(O)cc1 | 102 | 48 |  | 9.7 | 6.3
